Assay outcomes (PubChem)
A selection: hits, their analogues and other compounds. The true share with any hit is near 1.6%.
ATG4B inhibitor = ATG4B (human) cysteine protease inhibition | Q9Y4P1 | ATG4B cleavage of LC3-PLA2, NBD-HPC fluorescence, 1 h | inhibition, % at 8.33 µM | 0.51% of 340,000 active | AID 504462; in the data active means inhibition above about 40%
PKA-R2B act = activators of human PKA-R2B complex | activation, % at 11.4 µM | P22694+P31323 | PKA-R2B holoenzyme dissociation, Cy5-IP20 fluorescence polarization; R2B truncated from residue 108, S112A mutant; 0% DMSO only, 100% 113 µM cGMP | 0.079% of 340,000 active;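 active means activation above a cutoff set at the mean over all compounds plus 3 SD, cut at about 18% in these data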;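 further: higher means more holoenzyme dissociation and a rise in polarization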
Target sequence (P31323 whole entry, looked up, other chains not shown, the tested form may be a part): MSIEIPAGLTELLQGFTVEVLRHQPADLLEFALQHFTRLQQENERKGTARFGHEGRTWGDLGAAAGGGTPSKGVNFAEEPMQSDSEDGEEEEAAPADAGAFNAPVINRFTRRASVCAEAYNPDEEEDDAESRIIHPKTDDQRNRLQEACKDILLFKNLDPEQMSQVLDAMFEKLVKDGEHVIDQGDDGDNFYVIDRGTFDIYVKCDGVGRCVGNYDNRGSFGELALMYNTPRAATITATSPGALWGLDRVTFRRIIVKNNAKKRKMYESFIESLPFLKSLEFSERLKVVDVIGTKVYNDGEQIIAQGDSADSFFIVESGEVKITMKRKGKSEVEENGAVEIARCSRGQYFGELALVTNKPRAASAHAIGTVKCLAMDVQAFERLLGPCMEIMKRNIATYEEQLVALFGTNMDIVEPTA
T cell HTS = T cell immune modulation candidate | response (vesicle binding), % at 7 µM | 2C CD8+ T cell-vesicle binding, flow cytometry; active compounds read low | 0.068% of 330,000 active;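 active means response, share of CD8 T cells binding vesicles, and their 90th percentile fluorescence all below set limits, cut at about 80% in these data, passing the limit was not always enough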;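 further: values below 100% mean blocked vesicle binding to the CD8+ T cells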
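System: murine 2C transgenic CD8+ T lymphocytes; also added: QL9-loaded Drosophila micro-vesicles; times: binding 1.5 h at 37 °C; measured by: flow cytometry, PE anti-B7-1 (FL2) versus Alexa647 anti-CD8 (FL8), PFA-fixed; control set: Peptide-free naked vesicles (low) and QL9 vesicles with 0.7% DMSO vehicle (high)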
PfG6PD inh = PfG6PD (Plasmodium falciparum) enzyme inhibition. PfGluPho enzyme, NADPH resazurin-diaphorase fluorescence. inhibition, % at 20 µM. 0.78% of 350,000 active. AID 504690;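 active means inhibition reaching at least a set limit at 20 µM in the primary screen, cut at about 59% in these data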;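 further: 0% = DMSO wells with substrate and 100% = DMSO wells lacking glucose-6-phosphate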
HKDC1 inhibitor = HKDC1 (human) hexokinase inhibition | Q2TB90 | inhibition, % at 20 µM | recombinant HKDC1, G6PDH/diaphorase resazurin coupled fluorescence | 0.16% of 340,000 active;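 active means inhibition above about 35% when tested at 20 µM, limit read from the data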;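 further: plate controls were DMSO wells with enzyme for no effect and DMSO wells lacking enzyme for full effect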
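Test system: Recombinant HKDC1 (HK5) hexokinase enzyme, produced in-house | Input: HKDC1 at 5 µg/mL | Buffer or medium: Tris pH 8.0 buffer with MgCl2, Tween-20, BSA, BME | Schedule: 90 min reaction incubation at room temperature, dark | Technique: Resazurin-to-resorufin fluorescence via G6PDH and diaphorase coupling, 525/613 nm | Controls: DMSO wells with and without enzyme mix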
PKA-R1A act = activators of PKA-R1A complex; P00514+P68181; PKA-R1A dissociation, Cy5-IP20 fluorescence polarization; scaled: DMSO 0%, 113 µM cGMP 100%; activation, % at 11.4 µM; 0.083% of 340,000 active;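 active means percent activation above the mean of all tested compounds plus 3 SD, cut at about 19% in these data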;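 further: higher means more PKAc released from R1A so a rise in polarization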
ATG4B confirm = confirmation of human ATG4B inhibitors. ATG4B protease fluorescent substrate cleavage assay. shares compounds with ATG4B inhibitor. inhibition, % at 8.33 µM. 92% of 320 active. AID 504757; in the data active means inhibition above about 39%
PLA2 ctr = counter-screen for ATG4B inhibitors: human phospholipase A2; shares compounds with ATG4B inhibitor; 66% of 1,600 active; inhibition, % at 8.33 µM; purified PLA2, NBD-C6-HPC fluorescence, 45 min; AID 588402; in the data active means inhibition above about 50%
Target sequence (P04054 whole entry, looked up): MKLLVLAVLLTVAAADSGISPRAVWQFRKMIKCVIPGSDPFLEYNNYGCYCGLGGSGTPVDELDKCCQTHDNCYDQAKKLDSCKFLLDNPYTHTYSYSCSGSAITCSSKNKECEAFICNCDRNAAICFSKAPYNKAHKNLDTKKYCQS
An asterisk follows results filed as active; i = inactive; x = no result given.

SMILES	ATG4B inhibitor	PKA-R2B act	T cell HTS	PfG6PD inh	HKDC1 inhibitor	PKA-R1A act	PLA2 ctr	others
COc1ccc(OCc2nnc3n2N=C(c2ccc(OC)cc2)CS3)cc1	-12	7	211	14	-2	5	x
O=C(NCc1ccccc1)C1=C[C@H](c2ccc3c(c2)OCO3)C[C@H](OCc2ccc(CO)cc2)O1	0	-7	300	-5	5	-4	x
CCOC(=O)c1c(C)cc2c(CO)n[nH]c(=O)c2c1C	x	-2	x	-2	x	3	x
CCN(C(=O)Cn1nc(C)c([N+](=O)[O-])c1C)c1c(N)n(Cc2ccccc2)c(=O)[nH]c1=O	0	0	390	-4	-2	-17	x
O=C(c1cc(COc2c(F)cccc2F)on1)N1CCC(c2ccccc2Cl)C1 (stereo not drawn)	40*	1	894	25	-2	-10	55*
Cc1ccc(O)c(-c2cc(-c3ccccc3[N+](=O)[O-])[nH]n2)c1	73*	-17	246	18	-5	-14	67*
Cc1ccc(C)c(N2CCN(C(=O)CCc3nc(-c4ccc(F)cc4)no3)CC2)c1	2	-4	x	-2	-4	-9	x
Nc1nn(-c2ccccc2)c(N)c1N=Nc1ccc2c(c1)OCO2	41*	-11	622	27	7	-1	40	ATG4B confirm=76*
Cc1ccccc1CN1CCN(C(C)C(=O)NNC(=O)c2ccc(F)cc2)CC1 (stereo not drawn)	-3	-4	281	-10	2	-19	x
COc1ccc(C(=O)Nc2cc(C(=O)c3ccccc3)c(C)oc2=O)cc1	44*	-3	218	17	11	-9	38	ATG4B confirm=69*
Brc1ccc2c(c1)C(c1ccc(N3CCOCC3)cc1)=NNC(c1cccs1)=N2	66*	-2	289	-2	2	-2	65*
C=CCn1c(SCC(=O)c2ccccc2)nnc1-c1cc2ccccc2o1	62*	7	429	6	-1	-8	62*
CC1(C)CCCN(C(=O)c2ccc3c(c2NCCO)C(=O)c2ccccc2C3=O)C1	68*	4	888	11	17	-19	63*
c1ccn2cc(-c3ccc4c(c3)OCCO4)nc2c1	-2	-4	689	27	5	8	x
COc1cc2c(cc1NC(=O)C(C)Sc1ccc(NC(C)=O)cc1)oc1ccccc12 (stereo not drawn)	44*	-1	469	15	1	-18	39	ATG4B confirm=91*
C[C@@H]1O[C@@H](O[C@@H]2[C@@H](O)[C@H](OCCc3ccc(O)c(O)c3)O[C@H](CO)[C@H]2OC(=O)/C=C/c2ccc(O)c(O)c2)[C@H](O)[C@H](O)[C@H]1O	-8	-4	397	49	0	-7	x
CC1=CSC2=NC(=O)/C(=C\c3cccn3-c3ccccc3)C(=N)N12	20	0	163	-11	5	-8	x
COc1cccc(CNC(=S)Nc2cc(C)ccc2C)c1	5	11	215	5	-4	-8	x
N#CCCN(C(=O)COC(=O)CNS(=O)(=O)c1ccc2ccccc2c1)c1ccccc1	-4	4	249	6	-1	9	x
Cc1onc(-c2ccccc2)c1C(=O)N/N=C(\N)COc1ccc(Cl)cc1	-3	-4	641	-23	-23	13	x
CC1(C)Cc2c(cnn2-c2ccccc2)-c2c1c1ccccc1n2CC(O)CBr (stereo not drawn)	48*	-8	456	37	0	-10	57*
O=[N+]([O-])c1ccc(N/N=C/c2sc(N3CCOCC3)nc2-c2ccccc2)c(S(=O)(=O)Nc2ccccc2Cl)c1	62*	-4	x	-12	-5	3	26
NC(=O)c1ccc(N2CCN(c3ccccc3F)CC2)c([N+](=O)[O-])c1	45*	0	312	-23	-3	-9	50*
COc1cccc(N2C(=O)c3cccnc3C2O)c1 (stereo not drawn)	-2	-2	564	6	-4	-6	x
Cc1ccc(NC(=O)c2cc(NC(=O)CCC(=O)O)ccc2N2CCCCC2)cc1	46*	-3	238	11	-5	5	49
SMILES	ATG4B inhibitor	PKA-R2B act	T cell HTS	PfG6PD inh	HKDC1 inhibitor	PKA-R1A act	PLA2 ctr	others
Cc1cc(/C=C2\C(=N)N3N=C(c4ccco4)SC3=NC2=O)c(C)n1Cc1ccccc1	27	6	224	-22	15	-10	x
Fc1ccc(CNC(=S)NCc2ccc(F)cc2)cc1	42*	-3	i	1	-4	-6	45	ATG4B confirm=69*
O=C(NCCO)Nc1ccc2nc(-c3ccco3)c(-c3ccco3)nc2c1	x	x	482	x	x	x	x
CC(=O)N1CCn2c3c(c4cc(C)ccc42)CCCC31 (stereo not drawn)	-4	-3	322	5	9	-1	x
Cc1ccc(S(=O)(=O)N2[C@@H](c3ccc(C(C)(C)C)cc3)C(C(=O)O)=CC[C@H]2c2cccc(Cl)c2)cc1	41*	-4	972	-30	2	6	61*
COc1cc(-c2nnc(-c3cc(-c4ccccc4)nc4ccccc34)o2)cc(OC)c1OC	-7	-9	x	2	-1	-5	x
Cc1c(Cl)cccc1NC(=S)NCc1ccccc1Cl	79*	2	225	4	-2	10	83*
O=C(Cc1cccc2ccccc12)N/N=C/c1ccc(Sc2cccc3cccnc23)o1	x	x	316	x	x	x	x
O=C(NCc1ccccc1)c1ccc2nc(-c3ccco3)c(-c3ccco3)nc2c1	44*	4	400	44	32	3	31
CC(C)c1csc(CN2CCC(n3nccc3NC(=O)Cc3ccccc3)CC2)n1	0	-1	492	-5	-6	-10	x
COc1ccc2c(c1OC)C(=O)OC2Nc1nc(-c2cccc([N+](=O)[O-])c2)cs1 (stereo not drawn)	52*	-9	386	-4	1	2	71*
C#CCCC(=O)c1ccccc1/C=[N+](\[O-])c1ccccc1	42*	-4	390	30	6	-11	62*
C=CCNC1=C(Cl)C(=O)c2ccccc2C1=O	-2	-1	351	-142	7	-5	x
O=C(Nc1ccccc1-c1ccccc1)c1ccc(Cl)c([N+](=O)[O-])c1	41*	-12	255	-7	19	-3	36
O=C(CSc1ncnc2sc3c(c12)CCCC3)c1ccco1	41*	0	160	-12	1	-6	51*
